Reference: ChEMBL document CHEMBL1154191, “Evaluation of spirocyclic 3-(3-fluoropropyl)-2-benzofurans as sigma1 receptor ligands for neuroimaging with positron emission tomography” (J Med Chem, 2009)

Tests used:
Stomach [1] = assay: Biodistribution in CD1 mouse stomach assessed per gram of wet tissue at 400 to 600 kBq, iv after 60 mins post-injection by gamma counting; format: ADME, organism-based; conditions: in vivo, 1 h
Summary of the method: (§1)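 Female CD-1 mice (~8-12 weeks, 20-28 g), habituated ≥48 h and fasted 24 h with water available. The [18F] tracer (>150 GBq/μmol at end of synthesis) was given in 200 μL saline into the tail vein of conscious animals. At each time point, n=4-5, mice were anaesthetised, blood and urine sampled, then killed by cervical dislocation. Organs were weighed and γ-counted, and values calculated as % ID/g wet tissue.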

Brain [2] = assay: Biodistribution in CD1 mouse brain assessed per gram of wet tissue at 400 to 600 kBq, iv after 5 mins post-injection by gamma counting; format: ADME, organism-based; conditions: in vivo
Summary of the method: (§2)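 Female CD-1 mice (~8-12 weeks, 20-28 g) were fasted 24 h with free water. Conscious mice got 400-600 kBq [¹⁸F] tracer in saline by tail vein. At 5, 30, 60 or 120 min (n=4-5 per time) they were anesthetized, blood and urine sampled, then killed by cervical dislocation. Organs were weighed and γ-counted, giving % ID/g wet tissue.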

Cerebellum [3] = assay: Biodistribution in CD1 mouse cerebellum assessed per gram of wet tissue at 400 to 600 kBq, iv after 60 mins post-injection by gamma counting; format: ADME, organism-based; conditions: in vivo, 1 h; summary of the method: as §2
Lung [4] = assay: Biodistribution in CD1 mouse lung assessed per gram of wet tissue at 400 to 600 kBq, iv after 5 mins post-injection by gamma counting; format: ADME, organism-based; conditions: in vivo; summary of the method: as §1
[5] = Ratio of drug level in cerebellum to plasma in CD1 mouse at 400 to 600 kBq, iv after 5 mins post-injection; format: ADME, organism-based
Summary of the method: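 Female CD-1 mice (~8-12 weeks, 20-28 g), fasted 24 h with free water; 400-600 kBq tracer in 200 μL saline by tail vein into conscious animals. Killed at set times pi (n=4-5 per time); blood and organs weighed, γ-counted, expressed as % ID/g wet tissue; ratio from cerebellum and plasma uptake.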

Heart [6] = assay: Biodistribution in CD1 mouse heart assessed per gram of wet tissue at 400 to 600 kBq, iv after 60 mins post-injection by gamma counting in presence of 1 mg/kg, ip sigma 1/sigma 2 receptor antagonist haloperidol treated before compound addition; format: organism-based; design: dose 1 mg/kg, route intravenous; conditions: in vivo, 1 h
Summary of the method: (§3)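 Blocking arm in fasted female CD-1 mice (n=5). […] Animals were killed at 60 min post-injection, and organs were weighed and γ-counted as % ID/g wet tissue. Percent change was taken against the 60 min control group, with two-tailed unpaired Student's t test.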

Cerebellum [7] = assay: Biodistribution in CD1 mouse cerebellum assessed per gram of wet tissue at 400 to 600 kBq, iv after 30 mins post-injection by gamma counting; format: ADME, organism-based; conditions: in vivo, 0.5 h; summary of the method: as §2
Intestine [8] = assay: Biodistribution in CD1 mouse intestine assessed per gram of wet tissue at 400 to 600 kBq, iv after 60 mins post-injection by gamma counting in presence of 1 mg/kg, ip sigma 1/sigma 2 receptor antagonist haloperidol treated before compound addition; format: organism-based; design: dose 1 mg/kg, route intravenous; conditions: in vivo, 1 h; summary of the method: as §3
Spleen [9] = assay: Biodistribution in CD1 mouse spleen assessed per gram of wet tissue at 400 to 600 kBq, iv after 5 mins post-injection by gamma counting; format: ADME, organism-based; conditions: in vivo; summary of the method: as §1
Pancreas [10] = assay: Biodistribution in CD1 mouse pancreas assessed per gram of wet tissue at 400 to 600 kBq, iv after 60 mins post-injection by gamma counting; format: ADME, organism-based; conditions: in vivo, 1 h; summary of the method: as §1
Heart [11] = assay: Biodistribution in CD1 mouse heart assessed per gram of wet tissue at 400 to 600 kBq, iv after 5 mins post-injection by gamma counting; format: ADME, organism-based; conditions: in vivo; summary of the method: as §2
[12] = Ratio of drug level in cerebellum to plasma in CD1 mouse at 400 to 600 kBq, iv after 60 mins post-injection in presence of 1 mg/kg, ip sigma 1/sigma 2 receptor antagonist haloperidol treated before compound addition; format: organism-based; design: route intravenous
Summary of the method: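 Killed 60 min pi; blood and cerebellum weighed, γ-counted as % ID/g wet tissue, ratio derived; Student's two-tailed t test versus untreated controls.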

Femur [13] = assay: Biodistribution in CD1 mouse femur assessed per gram of wet tissue at 400 to 600 kBq, iv after 60 mins post-injection by gamma counting; format: ADME, organism-based; conditions: in vivo, 1 h; summary of the method: as §2
Cerebellum [14] = assay: Biodistribution in CD1 mouse cerebellum assessed per gram of wet tissue at 400 to 600 kBq, iv after 60 mins post-injection by gamma counting in presence of 1 mg/kg, ip sigma 1/sigma 2 receptor antagonist haloperidol treated before compound addition; format: organism-based; design: dose 1 mg/kg, route intravenous; conditions: in vivo, 1 h; summary of the method: as §3
Mus musculus = assay: Plasma concentration in CD1 mouse assessed per gram of wet tissue at 400 to 600 kBq, iv after 60 mins post-injection by gamma counting; format: ADME, organism-based; conditions: in vivo, 1 h
Summary of the method: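 Female CD-1 mice (~8-12 weeks, 20-28 g), fasted 24 h with free access to water. 400-600 kBq [18F] tracer in 200 μL saline given by tail vein to conscious mice. At 5, 30, 60 or 120 min pi (n=4-5 per time) mice anaesthetised, blood taken, then euthanised. Samples weighed, γ-counted, %ID/g wet tissue calculated.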

Femur [15] = assay: Biodistribution in CD1 mouse femur assessed per gram of wet tissue per gram of wet tissue at 400 to 600 kBq, iv after 60 mins post-injection by gamma counting in presence of 1 mg/kg, ip sigma 1/sigma 2 receptor antagonist haloperidol treated before compound addition; format: organism-based; design: dose 1 mg/kg, route intravenous; conditions: in vivo, 1 h; summary of the method: as §3
Cerebellum [16] = assay: Biodistribution in CD1 mouse cerebellum assessed per gram of wet tissue at 400 to 600 kBq, iv after 120 mins post-injection by gamma counting; format: ADME, organism-based; conditions: in vivo, 2 h; summary of the method: as §2
Liver = assay: Biodistribution in CD1 mouse liver assessed per gram of wet tissue at 400 to 600 kBq, iv after 5 mins post-injection by gamma counting; format: ADME, organism-based; conditions: in vivo; summary of the method: as §1
Lung [17] = assay: Biodistribution in CD1 mouse lung assessed per gram of wet tissue at 400 to 600 kBq, iv after 60 mins post-injection by gamma counting; format: ADME, organism-based; conditions: in vivo, 1 h; summary of the method: as §1
Pancreas [18] = assay: Biodistribution in CD1 mouse pancreas assessed per gram of wet tissue at 400 to 600 kBq, iv after 5 mins post-injection by gamma counting; format: ADME, organism-based; conditions: in vivo; summary of the method: as §1
Intestine [19] = assay: Biodistribution in CD1 mouse intestine assessed per gram of wet tissue at 400 to 600 kBq, iv after 120 mins post-injection by gamma counting; format: ADME, organism-based; conditions: in vivo, 2 h; summary of the method: as §2
Stomach [20] = assay: Biodistribution in CD1 mouse stomach assessed per gram of wet tissue at 400 to 600 kBq, iv after 30 mins post-injection by gamma counting; format: ADME, organism-based; conditions: in vivo, 0.5 h; summary of the method: as §1
Brain [21] = assay: Biodistribution in CD1 mouse brain assessed per gram of wet tissue at 400 to 600 kBq, iv after 60 mins post-injection by gamma counting; format: ADME, organism-based; conditions: in vivo, 1 h; summary of the method: as §2
[22] = Chemical stability in solution of 0.9% NaCl, phosphate buffer saline and Tris-HCl up to 120 mins; format: physicochemical; conditions: 2 h
Spleen [23] = assay: Biodistribution in CD1 mouse spleen assessed per gram of wet tissue at 400 to 600 kBq, iv after 60 mins post-injection by gamma counting in presence of 1 mg/kg, ip sigma 1/sigma 2 receptor antagonist haloperidol treated before compound addition; format: organism-based; design: route intravenous; conditions: in vivo, 1 h
Summary of the method: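 They were killed at 60 min pi, and organs were weighed and γ-counted as % ID/g wet tissue. Comparison with controls used Student's t test (independent, two-tailed).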

Heart [24] = assay: Biodistribution in CD1 mouse heart assessed per gram of wet tissue at 400 to 600 kBq, iv after 30 mins post-injection by gamma counting; format: ADME, organism-based; conditions: in vivo, 0.5 h; summary of the method: as §2
[25] = Biodistribution in CD1 mouse thymus assessed per gram of wet tissue at 400 to 600 kBq, iv after 5 mins post-injection by gamma counting; format: ADME, organism-based; conditions: in vivo; summary of the method: as §1

Q: Which results are given for [18F]CCCC1OC2(CCN(Cc3ccccc3)CC2)c2ccccc21 (configuration not stated)?
A: Drug uptake (Stomach [1]): 3.17 %ID; Drug uptake (Brain [2]): 3.66 %ID; Drug uptake (Cerebellum [3]): 2.99 %ID; Drug uptake (Lung [4]): 16.2 %ID; Kp at 5 min [5]: 2.49; Drug uptake (Heart [6]): 1.09 %ID; Drug uptake (Cerebellum [7]): 3.71 %ID; Drug uptake (Intestine [8]): 6.6 %ID; Drug uptake (Spleen [9]): 4.51 %ID; Drug uptake (Pancreas [10]): 8.92 %ID; Drug uptake (Heart [11]): 6.52 %ID; Kp at 1 h [12]: 1; Drug uptake (Femur [13]): 3.48 %ID; Drug uptake (Cerebellum [14]): 0.63 %ID; Drug uptake (Mus musculus): 0.52 %ID; Drug uptake (Femur [15]): 4.27 %ID; Drug uptake (Cerebellum [16]): 2.41 %ID; Drug uptake (Liver): 5.54 %ID; Drug uptake (Lung [17]): 4.64 %ID; Drug uptake (Pancreas [18]): 8.76 %ID; Drug uptake (Intestine [19]): 9.03 %ID; Drug uptake (Stomach [20]): 5.13 %ID; Drug uptake (Brain [21]): 2.27 %ID; Stability [22]: Stable; Drug uptake (Spleen [23]): 1.89 %ID; Drug uptake (Heart [24]): 3.75 %ID; Drug uptake [25]: 3.98 %ID
